In ChEMBL document CHEMBL1649552 (2009):
Converted amounts (≈) assume the structure as drawn.

How the values were obtained:
Assay type in all cases: functional
Streptococcus agalactiae = experiment: Antibacterial activity against Streptococcus agalactiae by CLSI M100-S17 method
Acinetobacter baumannii = experiment: Antibacterial activity against Acinetobacter baumannii by CLSI M100-S17 method
Escherichia coli [1] = experiment: Antibacterial activity against Escherichia coli AG100
Staphylococcus aureus [2] = experiment: Antibacterial activity against methicillin-resistant Staphylococcus aureus by CLSI M100-S17 method
Moraxella catarrhalis = experiment: Antibacterial activity against Moraxella catarrhalis by CLSI M100-S17 method
Klebsiella pneumoniae = experiment: Antibacterial activity against Klebsiella pneumoniae by CLSI M100-S17 method
Enterobacter cloacae = experiment: Antibacterial activity against Enterobacter cloacae by CLSI M100-S17 method
Escherichia coli [3] = experiment: Antibacterial activity against acrAB-deficient Escherichia coli AG100a
Enterococcus faecium = experiment: Antibacterial activity against Enterococcus faecium by CLSI M100-S17 method
Staphylococcus aureus [4] = experiment: Antibacterial activity against methicillin-susceptible Staphylococcus aureus by CLSI M100-S17 method
Klebsiella oxytoca = experiment: Antibacterial activity against Klebsiella oxytoca by CLSI M100-S17 method
[5] = test system: Staphylococcus epidermidis; experiment: Antibacterial activity against methicillin-resistant Staphylococcus epidermidis by CLSI M100-S17 method
[6] = test system: Staphylococcus epidermidis; experiment: Antibacterial activity against methicillin-susceptible Staphylococcus epidermidis by CLSI M100-S17 method
Pseudomonas aeruginosa = experiment: Antibacterial activity against Pseudomonas aeruginosa by CLSI M100-S17 method
Serratia marcescens = experiment: Antibacterial activity against Serratia marcescens by CLSI M100-S17 method
Staphylococcus aureus [7] = experiment: Antibacterial activity against Staphylococcus aureus ATCC 29213 by CLSI M100-S17 method; conditions: ATCC29213
Method in brief: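 Reference strain S. aureus ATCC 29213 was tested by CLSI broth microdilution in frozen in-house panels. Compound was dissolved and diluted in DMSO over doubling dilutions of 0.008 to 4 μg/ml.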

Streptococcus pneumoniae = experiment: Antibacterial activity against Streptococcus pneumoniae by CLSI M100-S17 method
Streptococcus pyogenes = experiment: Antibacterial activity against Streptococcus pyogenes by CLSI M100-S17 method
[8] = test system: Stenotrophomonas maltophilia; experiment: Antibacterial activity against Stenotrophomonas maltophilia by CLSI M100-S17 method
Escherichia coli [9] = experiment: Antibacterial activity against Escherichia coli by CLSI M100-S17 method
Enterococcus faecalis = experiment: Antibacterial activity against Enterococcus faecalis by CLSI M100-S17 method
Proteus mirabilis = experiment: Antibacterial activity against Proteus mirabilis by CLSI M100-S17 method

Cc1c(CN(C)C(=O)/C=C/c2cnc3c(c2)CCC(=O)N3)oc2ccccc12 [AFN-1252]
MIC (Streptococcus agalactiae): > 4 µg/mL | MIC50 (Streptococcus agalactiae): > 4 µg/mL | MIC90 (Streptococcus agalactiae): > 4 µg/mL | MIC (Acinetobacter baumannii): > 4 µg/mL | MIC50 (Acinetobacter baumannii): > 4 µg/mL | MIC90 (Acinetobacter baumannii): > 4 µg/mL | MIC (Escherichia coli [1]): > 32 µg/mL | MIC (Staphylococcus aureus [2]): 0.008 µg/mL (≈ 0.0213 µM) | MIC50 (Moraxella catarrhalis): > 4 µg/mL | MIC90 (Moraxella catarrhalis): > 4 µg/mL | MIC50 (Klebsiella pneumoniae): > 4 µg/mL | MIC90 (Klebsiella pneumoniae): > 4 µg/mL | MIC50 (Enterobacter cloacae): > 4 µg/mL | MIC90 (Enterobacter cloacae): > 4 µg/mL | MIC (Escherichia coli [3]): 0.016 µg/mL (≈ 0.0426 µM) | MIC50 (Enterococcus faecium): > 4 µg/mL | MIC90 (Enterococcus faecium): > 4 µg/mL | MIC50 (Staphylococcus aureus [4]): ≤ 0.008 µg/mL | MIC90 (Staphylococcus aureus [4]): ≤ 0.008 µg/mL | MIC50 (Klebsiella oxytoca): > 4 µg/mL | MIC90 (Klebsiella oxytoca): > 4 µg/mL | MIC [5]: 0.008 µg/mL (≈ 0.0213 µM) | MIC90 [5]: ≤ 0.008 µg/mL | MIC50 [6]: ≤ 0.008 µg/mL | MIC90 [6]: 0.03 µg/mL (≈ 0.0799 µM) | MIC (Pseudomonas aeruginosa): > 4 µg/mL | MIC50 (Pseudomonas aeruginosa): > 4 µg/mL | MIC90 (Pseudomonas aeruginosa): > 4 µg/mL | MIC50 (Serratia marcescens): 4 µg/mL (≈ 10.7 µM) | MIC90 (Serratia marcescens): > 4 µg/mL | MIC (Staphylococcus aureus [7]): 0.015 µg/mL (≈ 0.04 µM) | MIC50 (Streptococcus pneumoniae): > 4 µg/mL | MIC90 (Streptococcus pneumoniae): > 4 µg/mL | MIC50 (Streptococcus pyogenes): > 4 µg/mL | MIC90 (Streptococcus pyogenes): > 4 µg/mL | MIC (Streptococcus pyogenes; read-out: MIC): > 4 µg/mL | MIC [8]: > 4 µg/mL | MIC50 [8]: > 4 µg/mL | MIC90 [8]: > 4 µg/mL | MIC50 (Escherichia coli [9]): 4 µg/mL (≈ 10.7 µM) | MIC90 (Escherichia coli [9]): > 4 µg/mL | MIC (Enterococcus faecalis): > 4 µg/mL | MIC50 (Enterococcus faecalis): > 4 µg/mL | MIC90 (Enterococcus faecalis): > 4 µg/mL | MIC50 (Proteus mirabilis): 4 µg/mL (≈ 10.7 µM) | MIC90 (Proteus mirabilis): > 4 µg/mL
